Experimental data taken from ChEMBL document CHEMBL4715736, “Identification of anticancer agents based on the thieno[2,3-b]pyridine and 1H-pyrazole molecular scaffolds” (2016).

Assays:
Format in all cases: functional
Details in all cases: read-out: Activity
OVCAR-8 = test: Growth inhibition of human OVCAR-8 cells assessed as cell growth at 10 uM incubated for 48 hrs by sulforhodamine B assay relative to control
Method in brief: (§1)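 Run by the NCI Developmental Therapeutics Program as part of its 60-line human tumour panel. Each compound tested at a single 10 µM dose. Growth expressed as % relative to untreated control cells (100%).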

SF-295 = test: Growth inhibition of human SF-295 cells assessed as cell growth at 10 uM incubated for 48 hrs by sulforhodamine B assay relative to control; method in brief: as §1
CCRF-CEM = test: Growth inhibition of human CCRF-CEM cells assessed as cell growth at 10 uM incubated for 48 hrs by sulforhodamine B assay relative to control
Method in brief: (§2)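 NCI Developmental Therapeutics Program NCI60 panel. Compounds that were active in the 10 µM one-dose screen went on to dose–response testing. Growth at each concentration is expressed relative to untreated control (100%). GI50 (concentration giving 50% of maximal inhibition of proliferation) and TGI (concentration giving total growth inhibition) were derived from the curves.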

COLO 205 = test: Growth inhibition of human COLO 205 cells assessed as cell growth at 10 uM incubated for 48 hrs by sulforhodamine B assay relative to control; method in brief: as §2
DU-145 = test: Growth inhibition of human DU-145 cells assessed as cell growth at 10 uM incubated for 48 hrs by sulforhodamine B assay relative to control; method in brief: as §2
IGROV-1 = test: Growth inhibition of human IGROV-1 cells assessed as cell growth at 10 uM incubated for 48 hrs by sulforhodamine B assay relative to control
Method in brief: (§3)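 Submitted to the NCI Developmental Therapeutics Program for the NCI60 human tumour cell line panel. First screen at a single 10 µM concentration. Read-out is growth relative to untreated control cells set at 100%.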

NCI-H23 = test: Growth inhibition of human NCI-H23 cells assessed as cell growth at 10 uM incubated for 48 hrs by sulforhodamine B assay relative to control; method in brief: as §3
RPMI-8226 = test: Growth inhibition of human RPMI-8226 cells assessed as cell growth at 10 uM incubated for 48 hrs by sulforhodamine B assay relative to control; method in brief: as §1
SK-MEL-28 = test: Growth inhibition of human SK-MEL-28 cells assessed as cell growth at 10 uM incubated for 48 hrs by sulforhodamine B assay relative to control; method in brief: as §1
OVCAR-3 = test: Growth inhibition of human OVCAR-3 cells assessed as cell growth at 10 uM incubated for 48 hrs by sulforhodamine B assay relative to control; method in brief: as §1
MDA-MB-231 = test: Growth inhibition of human MDA-MB-231 cells assessed as cell growth at 10 uM incubated for 48 hrs by sulforhodamine B assay relative to control; method in brief: as §3
OVCAR-5 = test: Growth inhibition of human OVCAR-5 cells assessed as cell growth at 10 uM incubated for 48 hrs by sulforhodamine B assay relative to control; method in brief: as §1
HCC 2998 = test: Growth inhibition of human HCC 2998 cells assessed as cell growth at 10 uM incubated for 48 hrs by sulforhodamine B assay relative to control; method in brief: as §2
SW-620 = test: Growth inhibition of human SW-620 cells assessed as cell growth at 10 uM incubated for 48 hrs by sulforhodamine B assay relative to control; method in brief: as §1
NCI-H322M = test: Growth inhibition of human NCI-H322M cells assessed as cell growth at 10 uM incubated for 48 hrs by sulforhodamine B assay relative to control; method in brief: as §3
T47D = test: Growth inhibition of human T47D cells assessed as cell growth at 10 uM incubated for 48 hrs by sulforhodamine B assay relative to control; method in brief: as §1
MDA-MB-435 = test: Growth inhibition of human MDA-MB-435 cells assessed as cell growth at 10 uM incubated for 48 hrs by sulforhodamine B assay relative to control; method in brief: as §3
SF-539 = test: Growth inhibition of human SF-539 cells assessed as cell growth at 10 uM incubated for 48 hrs by sulforhodamine B assay relative to control; method in brief: as §1
Hs-578T = test: Growth inhibition of human Hs-578T cells assessed as cell growth at 10 uM incubated for 48 hrs by sulforhodamine B assay relative to control; method in brief: as §3
NCI/ADR-RES = test: Growth inhibition of human NCI/ADR-RES cells assessed as cell growth at 10 uM incubated for 48 hrs by sulforhodamine B assay relative to control; method in brief: as §3
SF-268 = test: Growth inhibition of human SF-268 cells assessed as cell growth at 10 uM incubated for 48 hrs by sulforhodamine B assay relative to control; method in brief: as §1
K562 = test: Growth inhibition of human K562 cells assessed as cell growth at 10 uM incubated for 48 hrs by sulforhodamine B assay relative to control; method in brief: as §3
PC-3 = test: Growth inhibition of human PC-3 cells assessed as cell growth at 10 uM incubated for 48 hrs by sulforhodamine B assay relative to control; method in brief: as §1
HL-60(TB) = test: Growth inhibition of human HL-60(TB) cells assessed as cell growth at 10 uM incubated for 48 hrs by sulforhodamine B assay relative to control
Method in brief: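 Screened by the NCI Developmental Therapeutics Program on its panel of 60 human tumour cell lines. Compounds were first tested at a single 10 µM dose, and compounds active there went to dose-response curves. Growth is expressed relative to untreated control (100%). GI50 (50% of maximal proliferation inhibition) and TGI (total growth inhibition) were derived from the dose-response data.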

A549 = test: Growth inhibition of human A549/ATCC cells assessed as cell growth at 10 uM incubated for 48 hrs by sulforhodamine B assay relative to control; method in brief: as §2
LOX IMVI = test: Growth inhibition of human LOX IMVI cells assessed as cell growth at 10 uM incubated for 48 hrs by sulforhodamine B assay relative to control; method in brief: as §3
OVCAR-4 = test: Growth inhibition of human OVCAR-4 cells assessed as cell growth at 10 uM incubated for 48 hrs by sulforhodamine B assay relative to control; method in brief: as §1
ACHN = test: Growth inhibition of human ACHN cells assessed as cell growth at 10 uM incubated for 48 hrs by sulforhodamine B assay relative to control
Method in brief: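 NCI Developmental Therapeutics Program NCI60 human tumour cell line panel, one-dose primary screen with every compound at 10 µM. Growth is expressed as % of untreated control cells (100%).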

MCF7 = test: Growth inhibition of human MCF7 cells assessed as cell growth at 10 uM incubated for 48 hrs by sulforhodamine B assay relative to control; method in brief: as §3
HOP-92 = test: Growth inhibition of human HOP-92 cells assessed as cell growth at 10 uM incubated for 48 hrs by sulforhodamine B assay relative to control; method in brief: as §3
MDA-MB-468 = test: Growth inhibition of human MDA-MB-468 cells assessed as cell growth at 10 uM incubated for 48 hrs by sulforhodamine B assay relative to control; method in brief: as §3
UACC-62 = test: Growth inhibition of human UACC-62 cells assessed as cell growth at 10 uM incubated for 48 hrs by sulforhodamine B assay relative to control; method in brief: as §1
U-251 = test: Growth inhibition of human U-251 cells assessed as cell growth at 10 uM incubated for 48 hrs by sulforhodamine B assay relative to control; method in brief: as §1

| SMILES | growth at 10 µM (OVCAR-8) | growth at 10 µM (SF-295) | growth at 10 µM (CCRF-CEM) | growth at 10 µM (COLO 205) | growth at 10 µM (DU-145) | growth at 10 µM (IGROV-1) | growth at 10 µM (RPMI-8226) | growth at 10 µM (SK-MEL-28) | growth at 10 µM (OVCAR-3) | growth at 10 µM (MDA-MB-231) | growth at 10 µM (OVCAR-5) | growth at 10 µM (HCC 2998) | growth at 10 µM (SW-620) | growth at 10 µM (NCI-H322M) | growth at 10 µM (T47D) | growth at 10 µM (MDA-MB-435) | growth at 10 µM (SF-539) | growth at 10 µM (Hs-578T) | growth at 10 µM (NCI/ADR-RES) | growth at 10 µM (SF-268) | further results |
| --- | --- | --- | --- | --- | --- | --- | --- | --- | --- | --- | --- | --- | --- | --- | --- | --- | --- | --- | --- | --- | --- |
| CC(=O)c1cccc(NC(=O)c2sc3nc4c(cc3c2N)C(=O)CCC4)c1 | 101% | 90.8% | 99.7% | 100% | 108% | 96.2% | 92.7% | 92.4% | 120% | 100% | 106% | 97.7% | 98.4% | 111% | 93.8% | 66.8% | 101% | 106% | 107% | 110% | growth at 10 µM (NCI-H23): 98.8%; growth at 10 µM (K562): 79.8%; growth at 10 µM (PC-3): 96.3%; growth at 10 µM (HL-60(TB)): 102%; growth at 10 µM (A549): 92.8%; growth at 10 µM (LOX IMVI): 106%; growth at 10 µM (OVCAR-4): 88.1%; growth at 10 µM (ACHN): 103%; growth at 10 µM (MCF7): 84.4%; growth at 10 µM (HOP-92): 92.8%; growth at 10 µM (MDA-MB-468): 82.8%; growth at 10 µM (UACC-62): 98.4% |
| Cc1ccc(NC(=O)c2sc3nc4c(cc3c2N)C(=O)CCC4)cc1C | 31% | 8.72% | -6% | -63% | 8.18% | 23.9% | -2% | 37.3% | -17% | 22% | 21% | 10% | 15% | 35% | 24.1% | -67% | -18% | 18% | 9% | 42.7% | growth at 10 µM (U-251): 10%; growth at 10 µM (K562): 5%; growth at 10 µM (HL-60(TB)): -21%; growth at 10 µM (A549): 19.5%; growth at 10 µM (LOX IMVI): 39.2%; growth at 10 µM (OVCAR-4): 32%; growth at 10 µM (ACHN): 43%; growth at 10 µM (MCF7): 10.7%; growth at 10 µM (HOP-92): 50%; growth at 10 µM (MDA-MB-468): 4% |
